Data taken from ChEMBL document CHEMBL1141166, “2-[(Carboxymethyl)sulfanyl]-4-oxo-4-arylbutanoic acids selectively suppressed proliferation of neoplastic human HeLa cells. A SAR/QSAR study” (J Med Chem, 2005).

Tests used:
[1] = tested on: PBMC (Homo sapiens); assay: Inhibitory concentration that required to induce 50% decrease in PBMC (healthy human's peripheral blood cells) cells survival
[2] = tested on: HeLa; assay: Observed concentration that required to induce 50% decrease in HeLa cell survival; format: functional, cell-based; conditions: Homo sapiens, read-out: Log 1/IC50 (converted)
Method in brief: (§1)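 HeLa cells seeded at 2000/well and left 20 h, then exposed to five concentrations (final 3.12 to 50 or 100 μM/L, diluted from a 10 mM/L DMSO stock) in triplicate for 72 h. Medium was RPMI 1640 without phenol red with 10% FBS and 25 mM HEPES, pH 7.2. Survival by MTT: 4 h at 37 °C, SDS lysis, A570. Blank was subtracted and values taken as % of untreated control. IC50 is the concentration giving 50% survival loss.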

[3] = tested on: PBMC+PHA (Homo sapiens); assay: Selectivity index that required to induce 50% decrease in PBMC+PHA (healthy human's peripheral blood cells) cells survival
[4] = tested on: HeLa; assay: Inhibitory concentration inducing 50% decrease in HeLa cell survival; format: functional, cell-based; conditions: Homo sapiens
Method in brief: as §1

[5] = Partition coefficient (logP); format: physicochemical; conditions: octanol/water
Method in brief: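 Calculated rather than measured: log P (n-octanol/water) estimated by Crippen's fragmentation method.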

[6] = tested on: PBMC (Homo sapiens); assay: Selectivity index that required to induce 50% decrease in PBMC (healthy human's peripheral blood cells) cells survival
[7] = tested on: PBMC+PHA (Homo sapiens); assay: Inhibitory concentration that required to Induced a 50% decrease in PBMC+PHA (healthy human's peripheral blood cells) cells survival
[8] = tested on: PBMC+PHA (Homo sapiens); assay: Inhibitory concentration that required to induced a 50% decrease in PBMC+PHA (healthy human's peripheral blood cells) cells survival
[9] = tested on: PBMC+PHA (Homo sapiens); assay: Inhibitory concentration that required to induce 50% decrease in PBMC+PHA (healthy human's peripheral blood cells) cells survival
[10] = tested on: PBMC (Homo sapiens); assay: Inhibitory concentration that required to Induced a 50% decrease in PBMC (healthy human's peripheral blood cells) cells survival

logP [5]	Compound	IC50 [1] [µM]	IC50 [2] [µM]	Si [3]	IC50 [4] [µM]	Si [6]	IC50 [7] [µM]	IC50 [8] [µM]	IC50 [9] [µM]	IC50 [10] [µM]
4.12	CC(C)(C)c1ccc(C(C)(C)C)c(C(=O)CC(SCC(=O)O)C(=O)O)c1 (stereo not drawn)	43.7	4.36	8.5	4.36	10	37.1	–	–	–
0.71	O=C(O)CSC(CC(=O)c1ccccc1)C(=O)O (stereo not drawn)	–	15	–	15	–	–	–	–	–
2.41	CC(C)(C)c1ccc(C(=O)CC(SCC(=O)O)C(=O)O)cc1 (stereo not drawn)	–	1.39	–	1.39	–	–	–	–	–
1.75	Cc1ccc(C(=O)CC(SCC(=O)O)C(=O)O)c(Cl)c1 (stereo not drawn)	–	4.73	–	4.73	–	–	–	–	–
1.54	O=C(O)CSC(CC(=O)c1ccc(Br)cc1)C(=O)O (stereo not drawn)	–	9.51	–	9.5	–	–	–	–	–
1.2	Cc1ccc(C(=O)CC(SCC(=O)O)C(=O)O)cc1 (stereo not drawn)	–	17.3	–	17.3	–	–	–	–	–
3.18	CC(C)c1ccc(C(=O)CC(SCC(=O)O)C(=O)O)c(C(C)C)c1 (stereo not drawn)	6.79	1.1	6.49	1.1	6.17	–	7.14	–	–
0.87	O=C(O)CSC(CC(=O)c1ccc(F)cc1)C(=O)O (stereo not drawn)	–	20.7	–	20.7	–	–	–	–	–
1.68	Cc1ccc(C(=O)CC(SCC(=O)O)C(=O)O)c(C)c1 (stereo not drawn)	–	3.83	–	3.83	–	–	–	–	–
1.68	Cc1ccc(C)c(C(=O)CC(SCC(=O)O)C(=O)O)c1 (stereo not drawn)	–	2.68	–	2.68	–	–	–	–	–
1.94	CC(C)c1ccc(C(=O)CC(SCC(=O)O)C(=O)O)cc1 (stereo not drawn)	–	3.33	–	3.33	–	–	–	–	–
0.33	COc1ccc(C(=O)CC(SCC(=O)O)C(=O)O)c(OC)c1OC (stereo not drawn)	–	29.5	–	29.5	–	–	–	–	–
1.61	CCc1ccc(C(=O)CC(SCC(=O)O)C(=O)O)cc1 (stereo not drawn)	–	4.79	–	4.79	–	–	–	–	–
1.68	Cc1ccc(C(=O)CC(SCC(=O)O)C(=O)O)cc1C (stereo not drawn)	–	3.81	–	3.81	–	–	–	–	–
5.79	CCCCCCCCCCCCc1ccc(C(=O)CC(SCC(=O)O)C(=O)O)cc1 (stereo not drawn)	–	1.71	–	1.71	–	–	–	–	–
2.45	CCCCc1ccc(C(=O)CC(SCC(=O)O)C(=O)O)cc1 (stereo not drawn)	–	1.91	–	1.92	–	–	–	–	–
–	O=C(O)CS [THIOGLYCOLIC ACID]	> 200	–	–	> 200	–	–	–	> 200	–
3.18	CC(C)c1ccc(C(C)C)c(C(=O)CC(SCC(=O)O)C(=O)O)c1 (stereo not drawn)	13.3	0.644	24.33	0.644	20.65	–	–	15.7	–
4.41	CC(C)c1cc(C(C)C)c(C(=O)CC(SCC(=O)O)C(=O)O)c(C(C)C)c1 (stereo not drawn)	–	1.66	2.58	1.66	2	4.78	–	–	3.32
1.27	O=C(O)CSC(CC(=O)c1ccc(Cl)cc1)C(=O)O (stereo not drawn)	–	17.3	–	17.2	–	–	–	–	–
3.42	CCc1cc(CC)c(C(=O)CC(SCC(=O)O)C(=O)O)c(CC)c1 (stereo not drawn)	–	0.879	22.63	0.88	21.56	19.9	–	–	19
